Calls of active or inactive are those of the source. The calls are words filed in the database; no cut-off is given here.
What was measured:
Toll-like receptor 4 = Toll-like receptor 4 (Homo sapiens, UniProt O00206); assay: Binding affinity to recombinant human C-terminal 10His-tagged TLR4 (Glu24 to Lys631 residues) expressed in mouse NS0 cells by surface plasmon resonance analysis
Mus musculus [1] = assay: Antiinflammatory activity in LPS-induced C57BL/6 mouse model of acute lung injury assessed as reduction in airspace inflammation at 5 to 10 mg/kg, iv pretreated for 15 mins followed by LPS stimulation and measured after 6 hrs by H and E staining-based microscopic analysis; format: functional, organism-based
How it was run: (§1)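 Male C57BL/6 mice (18−22 g; n=8 per group). Compound in 0.1% CMC-Na given by tail vein injection 15 min before intraperitoneal LPS (20 mg/kg); controls received saline. Mice were sacrificed 6 h after LPS, and serum and lung tissue were collected.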

Mus musculus [2] = assay: Antiinflammatory activity in LPS-induced C57BL/6 mouse model of acute lung injury assessed as suppression of neutrophil lung infiltration by measuring reduction in MPO activity at 5 to 10 mg/kg, iv pretreated for 15 mins followed by LPS stimulation and measured after 6 hrs; format: functional, organism-based; how it was run: as §1
[3] = biological target: RAC-alpha serine/threonine-protein kinase (Homo sapiens) (UniProt P31749); assay: Inhibition of wild-type human partial length AKT1 expressed in bacterial expression system at 1 uM by Kinomescan method
RAC-alpha serine/threonine-protein kinase (Homo sapiens), sequence (P31749 whole entry): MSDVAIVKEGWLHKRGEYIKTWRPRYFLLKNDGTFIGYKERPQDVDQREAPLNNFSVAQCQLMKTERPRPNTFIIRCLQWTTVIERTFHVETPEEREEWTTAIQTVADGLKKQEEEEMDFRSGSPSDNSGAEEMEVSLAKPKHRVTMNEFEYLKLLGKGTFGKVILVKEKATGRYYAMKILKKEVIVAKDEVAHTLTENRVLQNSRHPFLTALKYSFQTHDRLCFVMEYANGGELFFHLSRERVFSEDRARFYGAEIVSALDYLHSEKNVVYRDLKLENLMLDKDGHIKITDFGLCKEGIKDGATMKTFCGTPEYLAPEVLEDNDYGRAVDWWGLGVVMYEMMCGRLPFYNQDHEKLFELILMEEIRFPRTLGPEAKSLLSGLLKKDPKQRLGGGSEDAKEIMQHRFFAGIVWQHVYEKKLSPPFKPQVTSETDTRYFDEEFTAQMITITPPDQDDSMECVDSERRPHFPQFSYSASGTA
How it was run: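 KINOMEscan competition binding screen at 1 μM compound. Results reported as % of control = (test − positive control)/(DMSO negative control − positive control) × 100, where lower values mean stronger hits.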

[4] = biological target: Receptor tyrosine-protein kinase erbB-4 (Homo sapiens) (UniProt Q15303); assay: Inhibition of wild-type human partial length ERBB4 (L690 to K994 residues) expressed in bacterial expression system at 1 uM by Kinomescan method
Receptor tyrosine-protein kinase erbB-4 (Homo sapiens), sequence (Q15303 whole entry, the tested form may be a part): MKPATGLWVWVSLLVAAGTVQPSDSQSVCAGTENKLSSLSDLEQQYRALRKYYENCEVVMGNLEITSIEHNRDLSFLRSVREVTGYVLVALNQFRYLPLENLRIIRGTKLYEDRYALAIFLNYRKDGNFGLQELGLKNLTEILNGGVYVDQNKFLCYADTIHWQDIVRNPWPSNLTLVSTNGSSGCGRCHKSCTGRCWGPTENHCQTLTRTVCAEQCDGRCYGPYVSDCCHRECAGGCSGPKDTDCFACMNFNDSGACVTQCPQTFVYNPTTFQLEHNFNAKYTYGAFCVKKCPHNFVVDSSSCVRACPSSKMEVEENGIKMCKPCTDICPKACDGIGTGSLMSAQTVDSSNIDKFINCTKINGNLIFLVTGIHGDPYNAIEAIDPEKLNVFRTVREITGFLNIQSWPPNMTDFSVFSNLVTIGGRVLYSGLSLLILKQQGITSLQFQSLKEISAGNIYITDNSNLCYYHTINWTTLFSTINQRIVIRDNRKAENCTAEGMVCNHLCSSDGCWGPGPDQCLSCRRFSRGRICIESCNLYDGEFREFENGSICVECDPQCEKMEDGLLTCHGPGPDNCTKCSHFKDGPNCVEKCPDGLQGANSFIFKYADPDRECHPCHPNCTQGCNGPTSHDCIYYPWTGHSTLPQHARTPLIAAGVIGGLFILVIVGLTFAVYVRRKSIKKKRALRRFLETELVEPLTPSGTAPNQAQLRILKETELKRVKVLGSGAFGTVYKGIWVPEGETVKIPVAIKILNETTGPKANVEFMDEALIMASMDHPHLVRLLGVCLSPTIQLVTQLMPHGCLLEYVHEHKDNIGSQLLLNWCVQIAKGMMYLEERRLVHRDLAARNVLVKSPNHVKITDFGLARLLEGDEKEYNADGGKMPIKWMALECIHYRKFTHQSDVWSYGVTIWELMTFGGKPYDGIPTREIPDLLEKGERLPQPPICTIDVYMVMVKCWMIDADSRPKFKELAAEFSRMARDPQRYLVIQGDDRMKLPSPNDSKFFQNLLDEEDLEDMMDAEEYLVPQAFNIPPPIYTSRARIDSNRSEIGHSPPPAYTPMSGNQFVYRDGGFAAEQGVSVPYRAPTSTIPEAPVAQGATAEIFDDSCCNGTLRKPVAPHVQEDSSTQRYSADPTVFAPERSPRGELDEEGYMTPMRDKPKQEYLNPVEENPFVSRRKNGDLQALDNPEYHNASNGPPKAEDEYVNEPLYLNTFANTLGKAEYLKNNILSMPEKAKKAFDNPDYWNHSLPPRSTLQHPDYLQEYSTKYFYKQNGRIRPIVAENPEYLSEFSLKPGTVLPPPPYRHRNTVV
How it was run: (§2)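 Binding-competition screen on the KINOMEscan platform, run by the provider, with the test compound at 1 μM. Readout is percent of control: (test signal − positive control signal)/(negative control signal − positive control signal) × 100. The DMSO negative control is set as 100% Ctrl and a control compound as 0% Ctrl. Lower values mean stronger hits.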

[5] = biological target: Rho-associated protein kinase 2 (Homo sapiens) (UniProt O75116); assay: Inhibition of wild-type human partial length ROCK2 (M1 to T431 residues) expressed in mammalian expression system at 1 uM by Kinomescan method; how it was run: as §2
Rho-associated protein kinase 2 (Homo sapiens), sequence (O75116 whole entry, looked up, the tested form may be a part): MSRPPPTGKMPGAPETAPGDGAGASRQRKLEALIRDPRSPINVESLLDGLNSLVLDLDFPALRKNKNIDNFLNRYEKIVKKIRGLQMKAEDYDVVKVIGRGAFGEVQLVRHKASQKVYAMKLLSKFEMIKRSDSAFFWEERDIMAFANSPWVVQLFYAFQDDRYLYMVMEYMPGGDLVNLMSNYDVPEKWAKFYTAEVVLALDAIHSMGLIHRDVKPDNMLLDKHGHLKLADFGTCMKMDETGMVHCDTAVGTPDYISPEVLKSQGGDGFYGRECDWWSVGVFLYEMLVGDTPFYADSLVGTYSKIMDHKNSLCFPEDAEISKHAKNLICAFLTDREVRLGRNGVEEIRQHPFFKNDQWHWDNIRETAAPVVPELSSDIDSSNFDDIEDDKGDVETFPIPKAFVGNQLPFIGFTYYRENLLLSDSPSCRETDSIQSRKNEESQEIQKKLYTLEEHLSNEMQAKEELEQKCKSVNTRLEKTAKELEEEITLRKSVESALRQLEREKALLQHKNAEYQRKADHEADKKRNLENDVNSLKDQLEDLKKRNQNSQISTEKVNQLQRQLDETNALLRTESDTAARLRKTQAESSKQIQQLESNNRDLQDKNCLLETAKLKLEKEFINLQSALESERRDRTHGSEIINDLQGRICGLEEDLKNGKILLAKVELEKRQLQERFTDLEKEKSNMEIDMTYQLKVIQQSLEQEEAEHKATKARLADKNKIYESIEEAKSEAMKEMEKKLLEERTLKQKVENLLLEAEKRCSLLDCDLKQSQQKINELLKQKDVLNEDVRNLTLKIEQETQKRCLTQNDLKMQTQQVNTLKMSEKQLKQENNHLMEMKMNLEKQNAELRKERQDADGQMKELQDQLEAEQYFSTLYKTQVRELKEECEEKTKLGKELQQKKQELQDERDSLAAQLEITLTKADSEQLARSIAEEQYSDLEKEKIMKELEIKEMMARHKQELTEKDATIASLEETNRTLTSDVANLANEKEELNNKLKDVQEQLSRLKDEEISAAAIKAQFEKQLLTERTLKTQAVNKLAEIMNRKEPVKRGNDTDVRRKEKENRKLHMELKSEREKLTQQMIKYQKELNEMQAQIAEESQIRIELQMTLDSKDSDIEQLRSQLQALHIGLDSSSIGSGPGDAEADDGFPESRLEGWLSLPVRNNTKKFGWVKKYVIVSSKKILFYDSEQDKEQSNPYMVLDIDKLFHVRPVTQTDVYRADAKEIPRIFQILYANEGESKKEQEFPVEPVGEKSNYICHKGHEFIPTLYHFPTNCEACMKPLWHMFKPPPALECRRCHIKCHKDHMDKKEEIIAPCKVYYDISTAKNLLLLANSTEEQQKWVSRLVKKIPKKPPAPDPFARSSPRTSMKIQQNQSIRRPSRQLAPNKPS

Toll-like receptor 4, sequence (O00206 whole entry): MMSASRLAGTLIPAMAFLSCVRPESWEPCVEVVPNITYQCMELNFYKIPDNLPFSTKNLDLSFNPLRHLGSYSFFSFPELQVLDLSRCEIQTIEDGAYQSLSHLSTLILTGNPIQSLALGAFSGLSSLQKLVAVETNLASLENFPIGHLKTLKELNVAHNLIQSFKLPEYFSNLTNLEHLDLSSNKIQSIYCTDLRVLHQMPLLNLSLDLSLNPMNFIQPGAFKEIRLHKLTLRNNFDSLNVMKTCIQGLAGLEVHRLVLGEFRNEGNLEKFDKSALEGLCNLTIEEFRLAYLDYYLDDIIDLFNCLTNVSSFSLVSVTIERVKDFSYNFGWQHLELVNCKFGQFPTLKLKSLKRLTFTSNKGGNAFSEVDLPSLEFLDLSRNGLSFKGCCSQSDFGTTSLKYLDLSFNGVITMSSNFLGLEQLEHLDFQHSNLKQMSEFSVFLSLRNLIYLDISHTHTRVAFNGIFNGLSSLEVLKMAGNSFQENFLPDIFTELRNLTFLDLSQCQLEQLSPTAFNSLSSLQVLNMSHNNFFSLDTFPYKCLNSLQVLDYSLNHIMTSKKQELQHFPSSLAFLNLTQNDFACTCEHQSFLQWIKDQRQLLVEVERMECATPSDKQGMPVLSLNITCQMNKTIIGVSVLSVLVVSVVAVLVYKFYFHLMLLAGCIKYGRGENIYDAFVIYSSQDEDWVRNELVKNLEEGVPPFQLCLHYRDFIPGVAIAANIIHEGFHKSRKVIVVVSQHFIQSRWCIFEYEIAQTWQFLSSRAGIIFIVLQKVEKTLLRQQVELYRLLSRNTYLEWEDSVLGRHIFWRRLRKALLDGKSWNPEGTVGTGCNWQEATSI

O=C(Nc1ccc2[nH]nc(-c3ccc4[nH]ccc4c3)c2c1)c1c(Cl)cccc1Cl
Kd (Toll-like receptor 4): 146 µM
Activity (Mus musculus [1]): Active
Activity (Mus musculus [2]): Active
inhibition [3]: inactive
inhibition [4]: inactive
inhibition [5]: inactive

From ChEMBL document CHEMBL4304739, “Discovery of 3-(Indol-5-yl)-indazole Derivatives as Novel Myeloid Differentiation Protein 2/Toll-like Receptor 4 Antagonists for Treatment of Acute Lung Injury” (J Med Chem, 2019)
